Source: ChEMBL document CHEMBL4680084, “New β-Lactam Derivatives Modulate Cell Adhesion and Signaling Mediated by RGD-Binding and Leukocyte Integrins” (J Med Chem, 2016)
Calls of active or inactive are those of the source. The rule behind the calls is not given here.

Tests used:
[1] = molecular target: T1, Integrin alpha-4/beta-1 (Homo sapiens, UniProt P05556+P13612); test: Antagonist activity at alpha4beta1 in human Jurkat E6.1 cells assessed as reduction in cell adhesion to VCAM1 pre-incubated for 30 mins before VCAM1 and further incubated for 30 mins by […]; assay type: cell-based
[2] = molecular target: T2, Integrin alpha-5/beta-1 (Homo sapiens, UniProt P05556+P08648); test: Agonist activity at alpha5beta1 in human K562 cells assessed as assessed as increase in ERK1/2 phosphorylation at 1 to 100 nM by Western blot analysis; assay type: cell-based; details: filed as agonist, dose 1-100 nM
[3] = molecular target: T3, Integrin alpha-V/beta-5 (Homo sapiens, UniProt P06756+P18084); test: Inhibition of fibrinogen binding to alphaVbeta5 isolated form human mCf7 cells incubated for 1 hr by […] competitive solid-phase binding assay
[4] = molecular target: T2, Integrin alpha-5/beta-1; test: Agonist activity at alpha5beta1 in human K562 cells assessed as increase in cell adhesion to fibronectin at 10 ug/ml […] and further incubated for 1 hr in presence of neutralizing antibody against the alpha5 integrin subunit by nitrophenyl-N-acetyl-beta-D-glucosaminide substrate based chromogenic assay; details: dose 10.0 µg/ml, time 90.0 min
[5] = molecular target: T4, Integrin alpha-IIb/beta-3 (Homo sapiens, UniProt P05106+P08514); test: Agonist activity at alpha2bbeta3 in human HEL cells assessed as increase in cell adhesion to fibrinogen pre-incubated for 30 mins before fibrinogen and further incubated for 1 hr by nitrophenyl-N-acetyl-beta-D-glucosaminide substrate based chromogenic assay
In short: (§1)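 Compound or methanol vehicle pre-incubated with cells for 30 min at room temperature. Cells then plated on wells coated overnight at 4 °C with fibronectin 10 µg/mL (SK-MEL-24, K562, HT-29) or fibrinogen 10 µg/mL (MCF7, HEL). Seeding was 50,000 cells/well, or 100000 for HEL. Adhesion ran 1 h at room temperature. Wells washed with 1% BSA/PBS. Quadruplicate, at least three repeats.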

[6] = molecular target: T2, Integrin alpha-5/beta-1; test: Agonist activity at alpha5beta1 in human K562 cells assessed as increase in cell adhesion to fibronectin pre-incubated for 30 mins before fibronectin and further incubated for 1 hr by nitrophenyl-N-acetyl-beta-D-glucosaminide substrate based chromogenic assay
In short: as §1, with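 “BSA/PBS. Adherent cells read by hexosaminidase substrate, absorbance 405 nm.” for “BSA/PBS.”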

[7] = molecular target: T4, Integrin alpha-IIb/beta-3; test: Antagonist activity at alpha2bbeta3 in human HEL cells assessed as reduction in cell adhesion to fibrinogen pre-incubated for 30 mins before fibrinogen and further incubated for 1 hr by nitrophenyl-N-acetyl-beta-D-glucosaminide substrate based chromogenic assay; in short: as §1
[8] = molecular target: T5, Integrin alpha-V/beta-6 (Homo sapiens, UniProt P06756+P18564); test: Inhibition of fibronectin binding to alphaVbeta6 isolated form human HT-29 cells incubated for 1 hr by […] competitive solid-phase binding assay; assay type: tissue-based
[9] = molecular target: T6, Integrin alpha-V/beta-3 (Homo sapiens, UniProt P05106+P06756); test: Inhibition of fibronectin binding to human recombinant alphaVbeta3 expressed in HEK293 cells incubated for 1 hr by […] competitive solid-phase binding assay; assay type: cell-based
[10] = molecular target: T4, Integrin alpha-IIb/beta-3; test: Agonist activity at alpha2bbeta3 in human K562 cells assessed as increase in cell adhesion to fibrinogen pre-incubated for 30 mins and further incubated for 1 hr in presence of alpha2bbeta3 antagonist Tirofiban by nitrophenyl-N-acetyl-beta-D-glucosaminide substrate based chromogenic assay; details: filed as agonist, time 90.0 min
[11] = molecular target: T2, Integrin alpha-5/beta-1; test: Inhibition of fibronectin binding to alpha5beta1 isolated from human K562 cells incubated for 1 hr by […] competitive solid-phase binding assay; assay type: tissue-based
In short: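 Plates coated overnight at 4 °C in carbonate buffer pH 9.6 with fibronectin 0.5 µg/mL (αvβ3, αvβ6, α5β1), fibrinogen 10 µg/mL (αIIbβ3, αvβ5) or ICAM-1 (αLβ2). Blocked 1 h in buffer containing Ca/Mg/Mn 1 mM each and 1% BSA. Purified integrin (3–10 µg/mL) incubated with compound (10⁻⁴–10⁻¹⁰ M) 1 h at room temperature. Bound integrin detected with primary antibody then AlexaFluor488 secondary, Ex485/Em535. Duplicate, at least three repeats.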

[12] = molecular target: T7, Integrin alpha-L/beta-2 (LFA-1) (Homo sapiens, UniProt P05107+P20701); test: Antagonist activity at alphaLbeta2 in human Jurkat E6.1 cells assessed as reduction in cell adhesion to ICAM1 pre-incubated for 30 mins before ICAM1 and further incubated for 30 mins by […]; assay type: cell-based
In short: (§2)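 Jurkat E6.1 cells labelled with CellTracker green CMFDA (12.5 µM, 30 min, 37 °C), washed, then pre-incubated 30 min at 37 °C with compound or methanol. Plated at 500,000/well on VCAM-1 (α4β1) or ICAM-1 (αLβ2) coated wells (5 µg/mL) for 30 min at 37 °C. Cells lysed in 0.5% Triton X-100; fluorescence read Ex485/Em535. Quadruplicate, at least three repeats.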

[13] = molecular target: T2, Integrin alpha-5/beta-1; test: Agonist activity at alpha5beta1 in human K562 cells assessed as increase in cell adhesion to fibronectin at 10 ug/ml pre-incubated for 30 mins and further incubated for 1 hr in presence of integrin antagonist c(-RGDfV) by nitrophenyl-N-acetyl-beta-D-glucosaminide substrate based chromogenic assay; details: dose 10.0 µg/ml, time 90.0 min
In short: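 Agonist-coated wells (10 µg/mL in methanol). Cells pre-treated 10 min before plating with neutralizing anti-α5, anti-αv or anti-α4 antibody (10 µg/mL), or pre-incubated with c(-RGDfV) (1 µM). K562 plated at 50,000/well and Jurkat E6.1 at 500,000/well. Adhesion quantified as in the standard assay.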

[14] = system: MCF7; test: Toxicity in human MCF7 cells assessed as induction of cell necrosis and/or apoptosis incubated for 3 hrs by annexin V-PE and 7-AAD staining based by flow cytometry; details: mcf7, 3 h
In short: (§3)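 After 3 h incubation, cells resuspended in complete medium and stained with annexin V-PE/7-AAD reagent for 20 min at room temperature in the dark. Flow cytometry sorted cells into viable, early apoptotic and late apoptotic/necrotic populations.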

[15] = system: SK-MEL-24; test: Toxicity in human SK-MEL-24 cells assessed as induction of cell necrosis and/or apoptosis incubated for 3 hrs by annexin V-PE and 7-AAD staining based by flow cytometry; details: sk-mel-24, 3 h; in short: as §3
[16] = molecular target: T3, Integrin alpha-V/beta-5; test: Agonist activity at alphaVbeta5 in human MCF7 cells assessed as increase in cell adhesion to fibrinogen pre-incubated for 30 mins before fibrinogen and further incubated for 1 hr by nitrophenyl-N-acetyl-beta-D-glucosaminide substrate based chromogenic assay
In short: as §1, with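 “BSA/PBS. Adherent cells read by hexosaminidase substrate, absorbance 405 nm.” for “BSA/PBS.”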

[17] = system: HEL; test: Toxicity in human HEL cells assessed as induction of cell necrosis and/or apoptosis incubated for 3 hrs by annexin V-PE and 7-AAD staining based by flow cytometry; in short: as §3
[18] = molecular target: T6, Integrin alpha-V/beta-3; test: Agonist activity at alphaVbeta3 in human SK-MEL-24 cells assessed as increase in cell adhesion to fibronectin pre-incubated for 30 mins before fibronectin and further incubated for 1 hr by nitrophenyl-N-acetyl-beta-D-glucosaminide substrate based chromogenic assay
In short: as §1, with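 “BSA/PBS. Adherent cells read by hexosaminidase substrate, absorbance 405 nm.” for “BSA/PBS.”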

[19] = system: HT-29; test: Toxicity in human HT-29 cells assessed as induction of cell necrosis and/or apoptosis incubated for 3 hrs by annexin V-PE and 7-AAD staining based by flow cytometry; details: ht-29, 3 h; in short: as §3
[20] = molecular target: T5, Integrin alpha-V/beta-6; test: Antagonist activity at alphaVbeta6 in human HT-29 cells assessed as reduction in cell adhesion to fibronectin pre-incubated for 30 mins before fibronectin and further incubated for 1 hr by nitrophenyl-N-acetyl-beta-D-glucosaminide substrate based chromogenic assay; in short: as §1
[21] = molecular target: T2, Integrin alpha-5/beta-1; test: Agonist activity at alpha5beta1 in human K562 cells assessed as increase in cell adhesion to fibronectin pre-incubated for 30 mins and further incubated for 1 hr by nitrophenyl-N-acetyl-beta-D-glucosaminide substrate based chromogenic assay; details: filed as agonist, time 90.0 min
In short: as §1, with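 “BSA/PBS. Adherent cells read by hexosaminidase substrate, absorbance 405 nm.” for “BSA/PBS.”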

[22] = molecular target: T7, Integrin alpha-L/beta-2 (LFA-1); test: Agonist activity at alphaLbeta2 in human Jurkat E6.1 cells assessed as increase in cell adhesion to ICAM1 pre-incubated for 30 mins before ICAM1 and further incubated for 30 mins by […]; assay type: cell-based; in short: as §2
[23] = molecular target: T1, Integrin alpha-4/beta-1; test: Antagonist activity at alpha4beta1 in human Jurkat E6.1 cells assessed as reduction in VCAM-1 induced ERK1/2 phosphorylation at 1 to 100 nM by Western blot analysis; assay type: cell-based; details: filed as antagonist, dose 1-100 nM
[24] = molecular target: T1, Integrin alpha-4/beta-1; test: Inhibition of fibronectin binding to […] isolated from human Jurkat E6.1 cells incubated for 1 hr by scintillation-proximity assay based competitive solid-phase binding assay; assay type: tissue-based
[25] = system: K562; test: Toxicity in human K562 cells assessed as induction of cell necrosis and/or apoptosis incubated for 3 hrs by annexin V-PE and 7-AAD staining based by flow cytometry; details: k562, 3 h; in short: as §3

## Cc1ccccc1NC(=O)N1C(=O)CC1CC(=O)NCCC(=O)O (stereo not given)
[1]
  IC50: 17.4 nM
[2]
  Activity: Dose-dependent effect
[3]
  IC50: 634 nM
[4]
  Activity: inactive
[5]
  EC50: > 5000 nM
[6]
  EC50: 49 nM
[7]
  IC50: > 5000 nM
[8]
  IC50: 23.4 nM
[9]
  IC50: 116 nM
[10]
  Activity: Active
[11]
  IC50: 36 nM
[12]
  IC50: > 5000 nM
[13]
  Activity: inactive
[14]
  Activity: Non-Toxic
[15]
  Activity: Non-Toxic
[16]
  EC50: 670 nM
[17]
  Activity: Non-Toxic
[18]
  EC50: 187 nM
[19]
  Activity: Non-Toxic
[20]
  IC50: 44.4 nM
[21]
  Activity: Dose-dependent effect
[22]
  EC50: > 5000 nM
[23]
  Activity: Dose-dependent effect
[24]
  IC50: 12.4 nM
[25]
  Activity: Non-Toxic
